Assay results published in ChEMBL document CHEMBL4392838, “Binding pocket-based design, synthesis and biological evaluation of novel selective BRD4-BD1 inhibitors” (Bioorg Med Chem, 2019).

Legend:
[1] = test system: NRK-49F; assay: Antifibrotic activity against rat NRK-49F cells assessed as reduction in cell growth measured after 48 hrs by MTT assay; format: functional, cell-based
Outline: (§1)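 Cells grown at 37 °C in 5% CO2. MCF-7, A549 and HT-29 cells were kept in RPMI 1640 with 10% FBS and pen/strep. HepG2, A375, NRK-49F and LX-2 cells were kept in high-glucose DMEM with 10% FBS and pen/strep. HLF-1 cells were kept in DMEM/F-12 (1:1) with 10% FBS. Cells seeded for exponential growth, exposed to a concentration range for 48 h, then MTT added for 4 h at 37 °C. Formazan dissolved in DMSO, absorbance read at 490 nm, IC50 fitted.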

[2] = test system: A-375; assay: Antiproliferative activity against human A375 cells assessed as reduction in cell growth measured after 48 hrs by MTT assay; format: functional, cell-based; conditions: A-375, 48 h; outline: as §1
[3] = test system: A549; assay: Antiproliferative activity against human A549 cells assessed as reduction in cell growth measured after 48 hrs by MTT assay; format: functional, cell-based; conditions: A549, 48 h; outline: as §1
[4] = test system: MCF7; assay: Antiproliferative activity against human MCF7 cells assessed as reduction in cell growth measured after 48 hrs by MTT assay; format: functional, cell-based; conditions: MCF7, 48 h; outline: as §1
[5] = biological target: T1, Bromodomain-containing protein 4 (Homo sapiens, UniProt O60885); assay: Inhibition of biotinylated H4 K5,8,12,16Ac peptide binding to GST-tagged BRD4 bromodomain2 (unknown origin) at 100 uM measured after 60 mins by AlphaScreen assay relative to control
Outline: (§2)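 AlphaScreen proximity assay measuring binding of the tetra-acetylated (K5,8,12,16Ac) biotinylated histone H4 peptide to recombinant BRD4 BD1 or BD2. Buffer was 50 mM HEPES with BSA, at 1% DMSO in the 10X compound dilutions. Compound, bromodomain, peptide and histidine-conjugated acceptor beads were incubated 60 min at room temperature. Streptavidin donor beads were then added for 30 min in the dark, and the endpoint Alpha signal read. Inhibition taken at 100 µM, mean of three independent experiments.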

[6] = Antifibrotic activity against human LX2 cells assessed as reduction in cell growth measured after 48 hrs by MTT assay; format: functional, cell-based; conditions: LX-2, 48 h; outline: as §1
[7] = test system: HT-29; assay: Antiproliferative activity against human HT-29 cells assessed as reduction in cell growth measured after 48 hrs by MTT assay; format: functional, cell-based; conditions: HT-29, 48 h; outline: as §1
[8] = biological target: T1, Bromodomain-containing protein 4; assay: Inhibition of biotinylated H4 K5,8,12,16Ac peptide binding to GST-tagged BRD4 bromodomain1 (unknown origin) measured after 60 mins by AlphaScreen assay
[9] = Antifibrotic activity against human HLF1 cells assessed as reduction in cell growth measured after 48 hrs by MTT assay; format: functional, cell-based; conditions: HLF1, 48 h; outline: as §1
[10] = test system: HepG2; assay: Antiproliferative activity against human HepG2 cells assessed as reduction in cell growth measured after 48 hrs by MTT assay; format: functional, cell-based; conditions: HepG2, 48 h; outline: as §1
[11] = biological target: T1, Bromodomain-containing protein 4; assay: Inhibition of biotinylated H4 K5,8,12,16Ac peptide binding to GST-tagged BRD4 bromodomain1 (unknown origin) at 100 uM measured after 60 mins by AlphaScreen assay relative to control; outline: as §2

| SMILES | IC50 [1] [µM] | IC50 [2] [µM] | IC50 [3] [µM] | IC50 [4] [µM] | inhibition [5] [%] | IC50 [6] [µM] | IC50 [7] [µM] | IC50 [8] [µM] | IC50 [9] [µM] | IC50 [10] [µM] | inhibition [11] [%] |
| --- | --- | --- | --- | --- | --- | --- | --- | --- | --- | --- | --- |
| Cc1noc(C)c1Cn1c(=O)nc(-c2cccc(Cl)c2)c2c3c(sc21)CC(C(C)(C)C)CC3 (configuration not stated) | 8.5 | 15.9 | 18.9 | 25.7 | 52.3 | 15.3 | 19.7 | 3.1 | 12.8 | 3.6 |  |
| Cc1noc(C)c1Cn1c(=O)nc(-c2ccccc2)c2c3c(sc21)CCCC3 |  |  |  |  | 26.2 | 114 |  |  |  |  | 46.4 |
| CC(C)(C)C1CCc2c(sc3c2c(-c2ccc(Cl)cc2)nc(=O)n3Cc2cnc(Cl)s2)C1 (configuration not stated) |  |  |  |  |  | > 300 |  |  |  |  |  |
| CC(=O)C(C)n1c(=O)nc(-c2ccccc2)c2c3c(sc21)CCCC3 (configuration not stated) |  |  |  |  | 13.6 | > 300 |  |  |  |  | 30 |
| COc1ccc(-c2nc(=O)n(Cc3c(C)noc3C)c3sc4c(c23)CCC(C(C)(C)C)C4)cc1 (configuration not stated) | 22.2 | 14.2 | 18.9 | 10.4 | 42.2 | 12.9 | 13 | 11.4 | 14.1 | 15.1 |  |
| Cc1noc(C)c1Cn1c(=O)nc(-c2ccc(Cl)cc2)c2c3c(sc21)CC(C(C)(C)C)CC3 (configuration not stated) | 26.3 | 13.6 | 66.5 | 78.3 | 23.4 | 10.4 | 33.8 | 2.4 | 18.9 | 26.4 |  |
| Cc1noc(C)c1Cn1c(=O)nc(-c2ccccc2)c2c3c(sc21)CC(C)(C)CC3 |  |  |  |  | 44.9 | > 300 |  |  |  |  | 86.6 |
| Cc1noc(C)c1COc1nc(-c2ccc(Cl)c(Cl)c2)c2c3c(sc2n1)CC(C(C)(C)C)CC3 (configuration not stated) |  |  |  |  | 9.3 | > 300 |  |  |  |  | 32.6 |
| COc1ccc(-c2nc(=O)n(Cc3cnc(Cl)s3)c3sc4c(c23)CCC(C(C)(C)C)C4)cc1 (configuration not stated) | 11.2 | 6.5 | 95.1 | > 100 | 57.2 | 12.4 | 98 | 18.5 | 14.6 | 14.5 |  |
| COc1ccc(-c2nc(=O)n(Cc3c(C)noc3C)c3sc4c(c23)CCN(C(C)C)C4)cc1 |  |  |  |  | 66.6 | 101 |  |  |  |  | 82.9 |
| Cc1noc(C)c1Cn1c(=O)nc(-c2ccc(F)cc2)c2c3c(sc21)CC(C(C)(C)C)CC3 (configuration not stated) | 23.3 | 14.2 | 49.9 | 33.3 | 33.2 | 17.3 | 10.7 | 3.6 | 14.5 | 63.7 |  |
| COC(=O)c1ccc(-c2nc(=O)n(Cc3c(C)noc3C)c3sc4c(c23)CCC(C(C)(C)C)C4)cc1 (configuration not stated) | 8.1 | 8.7 | 19.3 | 38.6 | 49.7 | 19.6 | 17.8 | 1.5 | 6.6 | 12.8 |  |
| COC(=O)C1CCc2c(sc3c2c(-c2ccccc2)nc(=O)n3Cc2c(C)noc2C)C1 (configuration not stated) |  |  |  |  | 9 | > 300 |  |  |  |  | 19 |
| CCc1c(C)sc2c1c(-c1ccccc1)nc(=O)n2Cc1c(C)noc1C |  |  |  |  | 17.8 | > 300 |  |  |  |  | 9.5 |
